This is an account of results in ChEMBL document CHEMBL1122828, “Resolution and absolute configuration of the potent dopamine agonist N,N-diethyl-N'-[(3 alpha, 4a alpha, 10a beta)-1,2,3,4,4a,5,10,10a- -octahydro-6-hydroxy-1-propyl-3-benzo[g]quinolinyl]sulfamide” (J Med Chem, 1985).

Assay [1] deals with Rattus norvegicus. The assay is described as follows: Compound was evaluated for the in vivo inhibition of basal prolactin for a time 4 hr after injection in male rats. It counts as functional. In outline:
(§1)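 Adult male SIV 50 rats were housed singly from the day before, with light from 4 a.m. to 6 p.m. They got a single sc injection and were decapitated 4 h later. Trunk blood was taken and serum pooled from 3 rats per group, with 1–3 groups per dose. Prolactin was measured by double-antibody RIA against NIH rat Prl RP-1. The dose giving a 50% fall in serum prolactin was estimated graphically.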

Assay [2] has as its target T1, Dopamine receptor (Bos taurus, UniProt Q95136+P20288). The assay is described as follows: In vitro inhibitory activity was evaluated against,[3H]spiperone calf caudate (SPC) dopamine receptor. It counts as protein assay. In outline: (§2)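 Radioligand displacement used brain homogenates. Four to six test concentrations were each incubated in triplicate. IC50 in nM came from weighted regression analysis.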

Assay [3] addresses T1, Dopamine receptor. The assay is described as follows: In vitro inhibitory activity was evaluated against,[3H]dopamine (DA),calf caudate dopamine receptor. It counts as protein assay. In outline: as §2
In assay [4] the target is T2, Adrenergic receptor alpha-1 (Rattus norvegicus, UniProt P15823+P23944+P43140).
T2 sequence (P15823 whole entry): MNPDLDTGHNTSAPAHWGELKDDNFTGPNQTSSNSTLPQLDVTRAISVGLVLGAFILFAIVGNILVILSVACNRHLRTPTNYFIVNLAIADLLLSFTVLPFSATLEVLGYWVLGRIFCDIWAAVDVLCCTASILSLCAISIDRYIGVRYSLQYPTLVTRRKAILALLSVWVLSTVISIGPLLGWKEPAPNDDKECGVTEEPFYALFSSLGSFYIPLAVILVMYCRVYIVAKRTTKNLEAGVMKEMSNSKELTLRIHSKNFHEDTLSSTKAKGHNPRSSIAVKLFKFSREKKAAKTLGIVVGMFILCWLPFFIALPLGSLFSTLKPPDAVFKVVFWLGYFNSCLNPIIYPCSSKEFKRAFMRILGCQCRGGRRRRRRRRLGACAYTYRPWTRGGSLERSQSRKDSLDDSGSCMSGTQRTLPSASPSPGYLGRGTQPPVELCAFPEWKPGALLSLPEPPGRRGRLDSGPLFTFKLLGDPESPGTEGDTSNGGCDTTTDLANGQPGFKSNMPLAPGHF
T2 sequence (P23944 whole entry): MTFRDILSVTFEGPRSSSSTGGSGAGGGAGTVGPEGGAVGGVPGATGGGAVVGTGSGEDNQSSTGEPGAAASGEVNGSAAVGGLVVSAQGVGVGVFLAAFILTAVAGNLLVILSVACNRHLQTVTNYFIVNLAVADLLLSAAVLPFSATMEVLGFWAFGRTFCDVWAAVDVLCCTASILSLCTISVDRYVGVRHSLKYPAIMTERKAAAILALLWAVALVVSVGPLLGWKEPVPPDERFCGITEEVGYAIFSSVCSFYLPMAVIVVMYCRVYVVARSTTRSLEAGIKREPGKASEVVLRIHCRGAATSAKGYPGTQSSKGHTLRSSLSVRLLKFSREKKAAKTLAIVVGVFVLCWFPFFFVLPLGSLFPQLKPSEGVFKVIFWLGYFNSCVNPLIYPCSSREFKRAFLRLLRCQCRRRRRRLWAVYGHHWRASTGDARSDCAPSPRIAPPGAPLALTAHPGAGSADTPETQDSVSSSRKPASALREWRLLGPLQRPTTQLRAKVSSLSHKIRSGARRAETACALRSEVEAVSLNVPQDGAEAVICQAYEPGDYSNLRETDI
T2 sequence (P43140 whole entry): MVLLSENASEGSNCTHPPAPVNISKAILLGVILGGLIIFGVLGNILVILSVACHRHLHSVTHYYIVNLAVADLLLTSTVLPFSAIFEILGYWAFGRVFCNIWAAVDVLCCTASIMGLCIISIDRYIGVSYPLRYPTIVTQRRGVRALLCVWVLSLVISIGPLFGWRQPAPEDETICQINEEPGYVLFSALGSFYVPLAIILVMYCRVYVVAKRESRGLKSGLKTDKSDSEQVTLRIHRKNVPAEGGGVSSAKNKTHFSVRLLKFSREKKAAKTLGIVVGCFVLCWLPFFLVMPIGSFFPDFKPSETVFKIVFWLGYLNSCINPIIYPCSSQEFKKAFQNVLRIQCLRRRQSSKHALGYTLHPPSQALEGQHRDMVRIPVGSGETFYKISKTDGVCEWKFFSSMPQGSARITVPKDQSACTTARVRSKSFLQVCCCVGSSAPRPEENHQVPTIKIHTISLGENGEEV
The assay is described as follows: In vitro inhibitory activity was evaluated against,[3H]WB 4101 whole rat brain alpha 1-adrenoceptor. In outline:
as §2

Assay [5] addresses T3, Adrenergic receptor alpha-2 (Rattus norvegicus, UniProt P22086+P19328+P22909).
T3 sequence (P22086 whole entry): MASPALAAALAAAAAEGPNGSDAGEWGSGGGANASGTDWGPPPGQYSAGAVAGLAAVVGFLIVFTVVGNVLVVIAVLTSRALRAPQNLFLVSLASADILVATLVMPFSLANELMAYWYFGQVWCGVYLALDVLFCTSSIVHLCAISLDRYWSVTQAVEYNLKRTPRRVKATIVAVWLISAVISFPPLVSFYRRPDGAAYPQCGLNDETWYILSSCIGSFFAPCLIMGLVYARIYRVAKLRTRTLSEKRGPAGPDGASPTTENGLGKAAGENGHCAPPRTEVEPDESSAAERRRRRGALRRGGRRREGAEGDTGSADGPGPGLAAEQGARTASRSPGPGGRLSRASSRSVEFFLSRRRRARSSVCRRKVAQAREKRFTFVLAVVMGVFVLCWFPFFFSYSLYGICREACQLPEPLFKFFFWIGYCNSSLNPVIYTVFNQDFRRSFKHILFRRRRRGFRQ
T3 sequence (P19328 whole entry): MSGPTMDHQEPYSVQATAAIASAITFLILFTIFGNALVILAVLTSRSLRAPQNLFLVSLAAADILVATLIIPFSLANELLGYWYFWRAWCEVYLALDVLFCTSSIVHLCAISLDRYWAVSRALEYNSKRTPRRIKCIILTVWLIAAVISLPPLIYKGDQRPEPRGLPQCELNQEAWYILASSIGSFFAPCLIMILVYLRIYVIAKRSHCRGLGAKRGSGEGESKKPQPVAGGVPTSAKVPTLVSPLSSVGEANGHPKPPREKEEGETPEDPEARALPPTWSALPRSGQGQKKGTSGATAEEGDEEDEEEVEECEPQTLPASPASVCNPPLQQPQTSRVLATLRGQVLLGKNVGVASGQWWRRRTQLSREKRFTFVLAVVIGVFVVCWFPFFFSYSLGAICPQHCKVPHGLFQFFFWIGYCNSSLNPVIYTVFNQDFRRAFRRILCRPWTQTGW
T3 sequence (P22909 whole entry): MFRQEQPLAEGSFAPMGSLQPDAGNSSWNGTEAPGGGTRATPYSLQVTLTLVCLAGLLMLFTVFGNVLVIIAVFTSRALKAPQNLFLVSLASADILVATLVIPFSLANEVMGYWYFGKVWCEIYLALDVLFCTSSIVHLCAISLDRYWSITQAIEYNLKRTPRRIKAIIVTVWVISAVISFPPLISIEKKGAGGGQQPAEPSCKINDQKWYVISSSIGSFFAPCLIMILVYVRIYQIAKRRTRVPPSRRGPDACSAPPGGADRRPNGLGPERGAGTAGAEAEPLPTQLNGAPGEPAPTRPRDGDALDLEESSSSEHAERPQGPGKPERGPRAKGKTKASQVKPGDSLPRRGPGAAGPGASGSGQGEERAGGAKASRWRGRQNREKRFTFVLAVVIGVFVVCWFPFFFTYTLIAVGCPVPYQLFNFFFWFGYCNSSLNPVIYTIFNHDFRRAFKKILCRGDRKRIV
The assay is described as follows: In vitro inhibitory activity was evaluated against,[3H]clonidine (Clon) rat brain minus cerebellum Alpha-2 adrenergic receptor. The assay is classed as tissue-based. In outline: as §2

Assay [6] addresses Serotonin (5-HT) receptor. The assay is described as follows: In vitro inhibitory activity was evaluated against,[3H]serotonin (5-HT) whole rat brain serotonin receptor.
In assay [7] the target is Serotonin (5-HT) receptor. In words: In vitro inhibitory activity was evaluated against,[3H]spiperone rat frontal cortex (SPFC) serotonin receptor. The assay is classed as tissue-based.
Assay [8] concerns the target T1, Dopamine receptor. The assay is described as follows: In vitro inhibitory activity was evaluated against [3H]spiperone calf caudate (SPC) dopamine receptor. The assay is classed as protein assay. An outline of the steps:
as §2

Assay [9] has as its target T1, Dopamine receptor. The assay is described as follows: In vitro inhibitory activity was evaluated against [3H]dopamine (DA) calf caudate dopamine receptor. It counts as protein assay. An outline of the steps: as §2
Assay [10] concerns Rattus norvegicus. In words: Compound was evaluated for the in vivo inhibition of basal prolactin secretion for a time 4 hr after injection in male rats. As to conditions: read-out: ID50 (the source's name). It counts as functional. In outline: as §1
For assay [11], the system named is Rattus norvegicus. The assay is described as follows: Compound was evaluated for the in vivo inhibition of basal prolactin secretion for a time 30 min after injection in male rats. It counts as functional. As to conditions: 0.5 h, read-out: ID50 (the source's name).
Assay [12] has as its system Rattus norvegicus. In words: Compound was evaluated for the in vivo inhibition of basal prolactin secretion for a time 60 min after injection in male rats. The assay is classed as functional. As to conditions: 1 h, read-out: ID50 (the source's name).

The term IC50 denotes the point on the concentration scale where inhibition reaches its midpoint. Lower therefore signals higher potency. In assay [1], `CCCN1CC(NS(=O)(=O)N(CC)CC)CC2Cc3c(O)cccc3CC21` (stereo in doubt; -1) [QUINAGOLIDE] gave an ID50 of 0.0018 mg/kg. The IC50 is 0.019 µM in [2], 0.075 µM in assay [3], 6 µM in assay [4] and 7.4 µM in [5].

With `CCN(CC)S(=O)(=O)N[C@H]1C[C@@H]2c3cccc4[nH]cc(c34)C[C@H]2N(C)C1` [ETISULERGINE], the IC50 in [6] was > 5 µM; in [2] it was 0.025 µM; in assay [3], 0.12 µM; in [4] it was 3.3 µM; in [7], 0.026 µM; in assay [5], 0.48 µM. Also, the ED50 in [1] (Rattus norvegicus, 4 h, read-out: ID50 (the source's name)) was found to be 0.0014 mg/kg.

On to `CCCN1CC(NS(=O)(=O)N(CC)CC)CC2Cc3c(O)cccc3CC21` (stereo in doubt; (+)1) [QUINAGOLIDE], for which the IC50 in assay [8] is > 10 µM; in assay [9], > 100 µM; in [4], > 10 µM; in assay [5] it was > 10 µM. For the same compound, in [10], the ED50 was > 3 mg/kg.

As to `CCCN1CC(NS(=O)(=O)N(CC)CC)CC2Cc3c(O)cccc3CC21` (racemic) [QUINAGOLIDE], the ID50 in assay [1] stood at 0.005 mg/kg. For the same compound, the IC50 in [2] was found to be 0.048 µM; in assay [3] it was 0.19 µM; in assay [4], 7.8 µM; in assay [5] it was 5.6 µM.

As for `CN1CCc2cccc3c2[C@H]1Cc1ccc(O)c(O)c1-3` [APOMORPHINE], the IC50 is > 10 µM in [6], 7.75 µM in [4] and 4.5 µM in assay [7]. Moreover, the values for the ED50 in [11], in assay [12] and in assay [10] were 0.058 mg/kg, 0.081 mg/kg and > 10 mg/kg, respectively.
